From PubChem
Compounds with a hit are over-represented: about 1.9% of the library has one in this group of screens.
Xi reactivation = X-chromosome reactivation activator; activation, % at 7.58 µM; AID 743238; XiGFP mouse fibroblasts, % GFP-positive cells imaging, 3 d; cells co-treated with 5-aza-dC sensitizer; scaled so ellipticine positive control = 100%; hit rate 0.055% among 360,000;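 active = mean normalized replicate activation at least 10% and every replicate at or above 10%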;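 note: 0% = median of on-plate neutral control wells and 100% = ellipticine 6 µM median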
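System: 68-5-11 XiGFP fibroblast line | Buffer or medium: DMEM containing 5-aza-dC | Compound: Single point | Times: Compounds 3 days, fix/stain 15 min at room temperature | Benchmarks: Positive control ellipticine, 6 µM final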
Rin1 Abl inh = blocks binding of human Rin1 to Abl; inhibition, % at 7.35 µM; P00519+Q13671; hit rate 0.4% among 360,000; TR-FRET Rin1/Abl binding, biochemical; in the data active = inhibition above about 5%, passing the limit was not always enough
Rpn11 inh = blocks the human proteasome subunit Rpn11. AID 588493. inhibition, % at 20 µM. hit rate 0.59% among 360,000. human 26S proteasome, Ub4-pepOG fluorescence polarization; 20S core pre-blocked with epoxomicin. O00487;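 active = inhibition at 20 µM, scaled to each plate's controls, above about 33%, limit read from the data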
NadD inh = blocks S. aureus nicotinate mononucleotide adenylyltransferase. hit rate 0.78% among 360,000. purified NadD enzyme, colorimetric absorbance read-out. inhibition, % at 20 µM; in the data active = inhibition above about 26%
ABHD5 PLIN5 PPI = inhibitors of human ABHD5-perilipin-5 interaction | Split G. princeps luciferase complementation, luminescence, 4 h | hit rate 0.78% among 360,000 | Q00G26+Q8WTS1 | inhibition, % at 4 µM | AID 602281;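 active = inhibition above the mean inhibition across every tested compound plus 3 SD, cut at about 22% in these data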;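 note: 0% = DMSO only wells and the 100% control is not disclosed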
ABHD5 PLIN5 conf = confirmation of human ABHD5-PLIN5 interaction inhibitors; hit rate 67% among 2,200; AID 651612; inhibition, % at 4 µM; biochemical ABHD5-PLIN5 interaction, luminescence; shares compounds with ABHD5 PLIN5 PPI; in the data active = inhibition above about 23%;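 note: 0% = DMSO vehicle wells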
HNF4 counter = HNF4 split-luciferase signal hit, counter-screen; shares compounds with ABHD5 PLIN5 PPI; HNF4 dimerization, luminescence, biochemical; inhibition, % at 4 µM; hit rate 77% among 2,200; AID 651674;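 active = mean inhibition across replicate wells exceeding the computed hit threshold, cut at about 13% in these data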;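 note: light from luciferase halves that rejoin when HNF4 fusion proteins dimerize; 0% = DMSO only wells and the 100% control is not given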
* = called active by the depositor; . = no result given.

SMILES	Xi reactivation	Rin1 Abl inh	Rpn11 inh	NadD inh	ABHD5 PLIN5 PPI	ABHD5 PLIN5 conf	HNF4 counter
Cc1ccccc1S(=O)(=O)N(C)C[C@H]1OCc2ccccc2-c2c(n(C)c3ccccc23)C(=O)N([C@@H](C)CO)C[C@H]1C	0.0	.	.	.	.	.	.
CC1(C)CC(=O)C(=Cc2cn(CCC#N)nc2-c2ccc(F)cc2)C(=O)C1	-0.1	-4.2	-2.0	7.7	23.1*	44.9*	37.7*
O=C(CSc1nnnn1-c1ccccc1)Nc1ncc(Cc2ccccc2Cl)s1	0.3	4.3	-6.4	1.2	3.5	.	.
CC(Oc1ccccc1F)C(=O)NNC(=O)c1ccc(F)c(S(=O)(=O)N2CCOCC2)c1 (stereo unspecified)	0.3	-0.5	-3.6	-4.9	63.3*	1.7	2.0
CC(=O)O[C@@H]1C[C@H]2C(C)(C)C(=O)C=C[C@]2(C)[C@H]2CC[C@@]3(C)[C@H](c4ccoc4)OC(=O)[C@H]4O[C@]43[C@@]21C	0.2	4.9	-40.4	-1.4	27.2*	43.4*	29.6*
O=C(CCCN1C(=O)S/C(=C/C=C/c2ccccc2)C1=O)Nc1ccc(C(=O)O)cc1	0.2	0.8	11.0	17.7	27.8*	16.9	11.7
COc1ccc(/C=C\c2nc(O)c([N+](=O)[O-])c(=O)[nH]2)cc1O	0.1	-2.5	-3.9	-3.0	23.2*	26.6*	30.0*
CCc1ccc(CN2CCC(Oc3ccc(C(=O)N4CCCC4)cc3)CC2)cc1	0.0	0.0	0.1	-5.6	-5.6	.	.
O=C(c1ccccc1)N1CC(=O)N2[C@H](CO)[C@H](c3ccc(C#Cc4ccccc4)cc3)[C@H]2C1	0.0	.	.	.	.	.	.
CO[C@@H]1CN(C)C(=O)c2ccc(NC(C)=O)cc2OC[C@H](C)N(C(=O)CN(C)C)C[C@H]1C	2.3	.	.	.	.	.	.
CO[C@H]1CN(C)C(=O)c2cc(NC(=O)Nc3cc(Cl)cc(Cl)c3)ccc2OC[C@H](C)NC[C@H]1C	0.0	.	.	.	.	.	.
O=C(CSc1nnc(-c2ccncc2)n1Cc1ccco1)c1ccc(Cl)cc1	.	2.5	-2.9	-1.5	32.5*	17.7	29.4*
CC(C)NC(=O)N1C2CN(Cc3ccc(F)cc3)CC1C2c1ccc(Br)cc1 (stereo unspecified)	0.4	.	.	.	.	.	.
O=c1[nH]c(/C=C\c2ccccc2F)nc(O)c1[N+](=O)[O-]	0.4	0.4	-3.8	1.2	33.5*	54.5*	43.3*
CCN1CCN(CCCNC(=O)c2cc3c(=O)[nH]c4ccccc4c3s2)CC1	.	0.3	0.9	0.3	6.3	.	.
CN1[C@@H]2c3ccc(-c4ccccc4)c(=O)n3C[C@@H]2[C@@H](CO)[C@@H]1C(=O)NC1Cc2ccccc2C1	0.9	.	.	.	.	.	.
COc1ccccc1NC(=O)CC1C(=O)NCCN1C(=O)Nc1ccc(Cl)c(Cl)c1 (stereo unspecified)	.	-1.5	12.5	-4.6	23.6*	13.4	5.8
COc1ccc(C(=O)c2coc(-c3ccccc3C(=O)O)c2C(=O)O)cc1	0.1	0.5	-5.9	-1.7	2.8	.	.
COc1ccc(CNC(=O)C[C@H]2C=C[C@H](NC(=O)c3ccc4c(c3)OCO4)[C@H](CO)O2)cc1	0.3	.	.	.	.	.	.
CC1=NOC(=O)/C1=C\c1ccc(-c2cccc(Cl)c2)o1	.	-1.0	8.4	12.1	51.5*	99.2*	105.9*
C[C@@H](NC(=O)C[C@@H]1C[C@H]2c3cc(NC(=O)CC4CC4)ccc3O[C@H]2[C@@H](CO)O1)c1ccccc1	0.0	.	.	.	.	.	.
COc1ccc2c3c(n(C)c2c1)[C@@H](CO)N(C(=O)CN(C)C)CC31CN(C(=O)C2CCC2)C1	0.4	.	.	.	.	.	.
O=C(/C=C/c1ccc2c(c1)OCCCO2)c1ccccc1O	0.0	-1.9	-2.9	-2.8	26.8*	77.5*	52.8*
Cc1cnc(NC(=O)CN(C)S(=O)(=O)c2ccc(Cl)cc2)s1	.	2.7	1.6	-2.2	0.2	.	.
COc1ccc2c3c(n(C)c2c1)[C@H](CO)N(CC1CC1)CC31CN(Cc2nccs2)C1	0.3	.	.	.	.	.	.
SMILES	Xi reactivation	Rin1 Abl inh	Rpn11 inh	NadD inh	ABHD5 PLIN5 PPI	ABHD5 PLIN5 conf	HNF4 counter
COc1cccc(C2Nc3c(F)cc(Br)cc3C3C=CCC32)c1OC (stereo unspecified)	.	0.2	-9.6	24.2	3.7	.	.
O=C1C(=Cc2ccccn2)CCc2ccccc21	-0.2	0.6	-6.2	-5.6	24.6*	59.5*	45.8*
Cn1c(-c2c(N)n(C3CCCC3)c3nc4ccccc4nc23)nc2ccccc21	.	-2.6	14.3	20.4	-5.3	.	.
CCOC(=O)C1=C(C)N=c2s/c(=C\c3ccc(OCC(=O)O)cc3)c(=O)n2C1c1ccccc1OC (stereo unspecified)	-0.1	-0.3	34.8	9.4	-10.9	.	.
CCc1nnc(NS(=O)(=O)c2ccc(N=Cc3c(C)[nH]n(-c4cccc(Cl)c4)c3=O)cc2)s1	0.0	2.8	7.5	29.8	-23.2	.	.
COc1ccc(C(=O)Nn2c(SCC(=O)c3ccccc3)nc3ccccc3c2=O)cc1	.	5.8	7.8	16.1	4.2	.	.
C(=C\c1ccccc1)/CSc1nnc(-c2ccccn2)n1Cc1ccco1	.	1.1	10.4	12.1	34.1*	21.4	44.0*
C[C@H](CO)N1C[C@H](C)[C@@H](CN(C)C(=O)Nc2ccccc2)OCCCC[C@H](C)Oc2ccc(NC(=O)Nc3ccc(C(F)(F)F)cc3)cc2C1=O	0.4	.	.	.	.	.	.
CN1C(=O)c2cc(NC(=O)c3ccc(F)c(F)c3)ccc2OC[C@@H]2O[C@@H](CC(=O)N3CCOCC3)CC[C@H]21	0.2	.	.	.	.	.	.
C[C@@H]1CN([C@H](C)CO)C(=O)Cc2cc(NS(=O)(=O)c3ccccc3)ccc2O[C@H]1CN(C)C(=O)Nc1ccc2c(c1)OCO2	0.0	.	.	.	.	.	.
Cc1cccc(C)c1NC(=O)C(CCc1ccccc1)n1c(=O)c(-c2ccccc2)nc2ccccc21 (stereo unspecified)	-0.1	.	.	.	25.6*	31.2*	13.0*
Cc1cc(/C=C2\SC(=Nc3ccccc3)NC2=O)c(C)n1-c1ccc(S(N)(=O)=O)cc1	.	-0.3	31.9	45.8*	28.5*	6.8	7.0
CCOC(=O)N1CCc2c(sc(NC(=O)CN3CCOCC3)c2C(=O)Nc2ccccc2)C1	0.0	-2.4	5.8	-5.4	23.3*	5.2	2.6
CCOC1=CC2=C(C(=O)C(Cl)=CC2=O)[C@@H]2CN(S(=O)(=O)c3ccc(C)cc3)[C@@H](c3ccccc3)[C@H]12	0.0	10.3	-4.2	37.3*	52.9*	103.5*	58.4*
CCCCC(=O)Nc1cccc(C(=O)Nc2ccccc2C(=O)O)c1	0.0	1.2	0.7	-2.1	94.9*	3.2	1.4
Cc1ccc(C(=O)c2coc3c2C(=O)C(=O)c2ccccc2-3)cc1	.	2.1	2.5	-1.9	85.1*	93.6*	64.6*
COc1ccc2nc3ccccc3nc2c1N	-0.1	-3.0	8.7	-2.2	37.9*	-0.2	10.4
O=C(CSc1nnc(-c2ccc(Cl)cc2)n1Cc1ccco1)c1cccs1	.	4.1	8.8	19.3	33.1*	11.6	13.7*
O=[N+]([O-])c1ccc(-[n+]2ccc3ccccc3c2)c([N+](=O)[O-])c1	0.6	2.0	0.0	-1.2	29.5*	61.8*	58.1*
